For data set [1], the target named is T1, Cholesterol side-chain cleavage enzyme, mitochondrial (cytochrome P450scc) (Bos taurus, UniProt P00189).
T1 sequence (P00189 whole entry): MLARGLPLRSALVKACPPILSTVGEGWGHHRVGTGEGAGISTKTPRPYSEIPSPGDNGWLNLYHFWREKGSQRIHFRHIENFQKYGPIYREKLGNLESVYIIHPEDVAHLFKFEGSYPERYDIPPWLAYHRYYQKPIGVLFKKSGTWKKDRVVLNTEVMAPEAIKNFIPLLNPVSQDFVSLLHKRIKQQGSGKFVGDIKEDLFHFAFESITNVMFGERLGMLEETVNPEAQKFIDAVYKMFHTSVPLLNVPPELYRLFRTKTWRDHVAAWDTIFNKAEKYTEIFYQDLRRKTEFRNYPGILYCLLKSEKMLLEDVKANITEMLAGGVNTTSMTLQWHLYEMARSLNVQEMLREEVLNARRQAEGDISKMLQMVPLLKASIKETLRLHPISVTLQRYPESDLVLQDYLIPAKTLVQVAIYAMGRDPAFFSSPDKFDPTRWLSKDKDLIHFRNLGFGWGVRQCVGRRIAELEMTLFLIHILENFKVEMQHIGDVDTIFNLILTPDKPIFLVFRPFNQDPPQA
Put plainly: Inhibition of Bovine adrenal cholesterol side chain cleavage cytochrome P450 at 50 ug/mL. As to conditions: cattle. In short, it runs like this:
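Bovine adrenal CSCC enzyme (cholesterol to pregnenolone) preparation. Inhibitor at 50 μg/mL, the highest concentration tested. Result is percent inhibition relative to uninhibited control, as the mean of two determinations (variability <10%).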

Data set [2] concerns the target T2, Aromatase (Homo sapiens, UniProt P11511).
T2 sequence (P11511 whole entry): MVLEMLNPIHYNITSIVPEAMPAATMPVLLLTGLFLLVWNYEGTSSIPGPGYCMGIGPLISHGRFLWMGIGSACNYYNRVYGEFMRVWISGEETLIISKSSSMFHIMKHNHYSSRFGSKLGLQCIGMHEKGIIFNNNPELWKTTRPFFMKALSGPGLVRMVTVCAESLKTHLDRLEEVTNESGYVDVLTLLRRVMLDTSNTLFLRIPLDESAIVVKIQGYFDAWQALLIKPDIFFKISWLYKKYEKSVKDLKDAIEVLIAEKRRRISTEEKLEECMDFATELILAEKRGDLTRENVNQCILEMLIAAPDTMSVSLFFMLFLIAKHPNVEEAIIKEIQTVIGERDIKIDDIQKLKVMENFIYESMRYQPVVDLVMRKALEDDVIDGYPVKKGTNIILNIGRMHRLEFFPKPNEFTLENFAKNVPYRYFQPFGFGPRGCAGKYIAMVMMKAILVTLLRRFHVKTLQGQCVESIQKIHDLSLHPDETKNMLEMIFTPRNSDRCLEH
The data set is described as follows: Inhibition of Cytochrome P450 19A1 at 20 ug/mL. The procedure, abridged:
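Human placental aromatase preparation. Inhibitor at 20 μg/mL. Result is percent inhibition of androgen aromatization relative to control.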

The target of data set [3] is T2, Aromatase.
Data set [4] has as its target T2, Aromatase. The source holds these as a separate data set.
Data set [5] deals with T2, Aromatase. The source holds these as a separate data set.

pIC50, pKi: −log10 of the molar value.

`NC(=O)CCc1ccc(N)cc1`: in data set [1], the inhibition at 50 ug/mL worked out at 19%. On Aromatase [2], this compound gave an inhibition at 20 µg/mL of 38%.

The compound `CN1C(=O)CC(C)(c2ccc(N)cc2)C1=O` (stereo not given) showed an inhibition at 50 ug/mL in data set [1] of 30%. Also, the pIC50 was 5.00 against Aromatase [3] and 4.81 on Aromatase [4]. In addition, the pKi on Aromatase [5] was 5.76.

`CCC1(c2ccc(N)cc2)CC(=O)N(C)C1=O` (stereo not given) registered an inhibition at 50 ug/mL in data set [1] of 0%.

For the compound `CN1C(=O)CC(c2ccc(N)cc2)C1=O` (stereo not given), in data set [1], the inhibition at 50 ug/mL amounted to 30%. Moreover, the pIC50 at Aromatase [3] is 5.00; at Aromatase [4], 4.78. Besides, the pKi at Aromatase [5] is 5.76.

As to `CCC1(c2ccc(N)cc2)CC(=O)NC1=O` (stereo not given), the inhibition at 50 ug/mL in data set [1] came out at 38%. In addition, the pIC50 against Aromatase [3] was 5.08; against Aromatase [4] it was 4.87. This compound had a negative logarithm of the Ki (pKi) at Aromatase [5] of 6.00.

Regarding `CC1(c2ccc(N)cc2)CC(=O)NC1=O` (stereo not given), the inhibition at 50 ug/mL in data set [1] amounted to 0%. For the same compound, the pIC50 against Aromatase [3] is 5.00; against Aromatase [4], 4.90. The negative logarithm of the Ki (pKi) at Aromatase [5] is 6.10.

For `CCC1(c2ccc(N)cc2)CCC(=O)NC1=O` (stereo not given) [AMINOGLUTETHIMIDE], in data set [1], the inhibition at 50 ug/mL was 83%.

Take `NC(=O)CCc1ccc([N+](=O)[O-])cc1`: the inhibition at 50 ug/mL in data set [1] amounted to 28%. The inhibition at 20 µg/mL on Aromatase [2] came to 8%.

As to `Nc1ccc(C2CC(=O)NC2=O)cc1` (stereo not given), in data set [1], the inhibition at 50 ug/mL was 30%. In addition, the pIC50 against Aromatase [3] was 4.99; against Aromatase [4], 4.70.
